The values that follow come from publication PMC6843717 (ACS Omega, 2019).

The nature of the data set: Stability of MBQ-167 in mouse plasma. The settings on record: for postpreparative stability RE%: 8 h; for short term stability RE%: 4 h at benchtop; for freeze–thaw stability RE% / long term stability RE%: −80 °C; for freeze–thaw stability RE%: 3 cycles 24 h. The class given is physicochemical. The gist of the method:
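Spiked mouse plasma QCs (calibration 1.5–1000 ng/mL) quantified by SFC-MS/MS after protein precipitation; RE% against nominal. Short-term: 2.5 and 950 ng/mL, 4 h at room temperature. Postpreparative: three QC levels (2.5, 450, 950 ng/mL) held at 4 °C. Long-term: −80 °C for 15 and 134 days. Freeze–thaw: three 24 h cycles at −80 °C.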

Marks after values point to notes of the source that are not given here.

For `CCn1c2ccccc2c2cc(-n3nncc3-c3ccccc3)ccc21` [MBQ-167], the “stability in plasma (±15% RSD, RE)” value (incubation at ambient temperature for four hours) is on record as “stable”. Where the note is “plasma, 4 °C”, the “postpreparative stability in autosampler conditions” value worked out at 8 h. Also, the “long-term stability at −80 °C” value was found to be 134 days (plasma, high drug concentration) and 15 days (plasma, low drug concentration). Also, the “postpreparative stability RE%” value runs as follows: (plasma, spiked 2.5 ng/mL, 4 °C) 8.0%; (plasma, spiked 950 ng/mL, 4 °C) 15.2%. The “short term stability RE%” value runs as follows: (plasma, spiked 2.5 ng/mL) 4.0%; (plasma, spiked 950 ng/mL) “–0.5%”. The “freeze–thaw stability RE%” value is, setting by setting: (plasma, spiked 2.5 ng/mL) “–2.7%”; (plasma, spiked 950 ng/mL) “–1.2%”. Moreover, the “long term stability RE%” value reads like this: (plasma, spiked 2.5 ng/mL, 15 days) 12.6 ^b %; (plasma, spiked 950 ng/mL, 134 days) “–1.0 ^d %”. Moreover, for the setting “plasma, three freeze–thaw cycles lasting 24 h”, the “freeze–thaw stability” value was “stable”.
